Source: ChEMBL document CHEMBL1152461, “Tetracycline-inducible expression of individual secreted aspartic proteases in Candida albicans allows isoenzyme-specific inhibitor screening” (Antimicrob Agents Chemother, 2008)
Calls of active or inactive are those of the source. No cut-off for these calls is given here.

What was measured:
[1] = target: T1, Secreted aspartic protease 9 (Candida albicans) (UniProt O42779); experiment: Inhibition of SAP9-dependent growth in Candida albicans SAP2MS4B expressing SAP9deltaC493 at 100 uM incubated in YCB-BSA medium
T1 sequence (whole entry): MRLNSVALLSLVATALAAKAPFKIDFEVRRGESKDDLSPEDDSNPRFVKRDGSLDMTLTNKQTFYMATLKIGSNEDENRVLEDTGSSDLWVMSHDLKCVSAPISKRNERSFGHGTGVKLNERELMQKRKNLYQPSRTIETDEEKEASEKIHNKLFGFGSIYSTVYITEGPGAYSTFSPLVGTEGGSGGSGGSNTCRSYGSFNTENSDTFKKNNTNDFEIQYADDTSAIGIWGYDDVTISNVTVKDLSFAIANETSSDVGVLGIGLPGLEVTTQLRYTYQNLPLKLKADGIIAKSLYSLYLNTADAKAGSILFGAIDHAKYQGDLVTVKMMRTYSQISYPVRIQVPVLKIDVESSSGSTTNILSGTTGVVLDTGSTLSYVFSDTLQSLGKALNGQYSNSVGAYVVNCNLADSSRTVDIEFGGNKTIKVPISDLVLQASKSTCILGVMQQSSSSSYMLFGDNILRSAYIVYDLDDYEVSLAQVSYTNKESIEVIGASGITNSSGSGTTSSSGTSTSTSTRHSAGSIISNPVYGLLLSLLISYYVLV
Summary of the method: (§1)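 Overnight SD-medium (30°C) preculture diluted 1:100 into YCB-BSA (4 g/liter BSA as sole nitrogen source) adjusted to pH 5.0, with 25 μg/ml doxycycline inducing Tet-promoter SAP expression; incubated 37°C. Pepstatin A 7.3 μM or HIV protease inhibitors 100 μM (0.125% DMSO final); DMSO-only control. OD600 monitored over time.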

[2] = target: Candidapepsin-4 (Candida albicans (strain WO-1) (Yeast)) (UniProt P43093); experiment: Inhibition of SAP4-dependent growth in Candida albicans SAP2MS4B expressing SAP4ex4A at 100 uM incubated in YCB-BSA medium; summary of the method: as §1
Chain of Candidapepsin-4 (Candida albicans (strain WO-1) (Yeast)) (P43093 whole entry): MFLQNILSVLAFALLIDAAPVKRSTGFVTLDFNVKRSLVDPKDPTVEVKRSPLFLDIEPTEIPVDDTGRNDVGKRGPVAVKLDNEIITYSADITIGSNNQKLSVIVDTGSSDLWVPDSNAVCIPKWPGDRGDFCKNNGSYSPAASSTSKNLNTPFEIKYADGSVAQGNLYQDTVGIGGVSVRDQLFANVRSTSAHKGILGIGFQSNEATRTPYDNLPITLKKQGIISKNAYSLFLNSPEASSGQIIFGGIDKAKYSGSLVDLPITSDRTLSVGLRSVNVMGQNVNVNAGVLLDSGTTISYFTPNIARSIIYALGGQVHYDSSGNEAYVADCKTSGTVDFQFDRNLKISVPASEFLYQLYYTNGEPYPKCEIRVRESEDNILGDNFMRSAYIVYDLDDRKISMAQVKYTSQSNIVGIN

[3] = target: Secreted aspartic protease 1 (Candida albicans) (UniProt P0CY26); experiment: Inhibition of SAP1-dependent growth in Candida albicans SAP2MS4B expressing SAP1ex4A at 100 uM incubated in YCB-BSA medium
Chain of Secreted aspartic protease 1 (Candida albicans) (P0CY26 whole entry): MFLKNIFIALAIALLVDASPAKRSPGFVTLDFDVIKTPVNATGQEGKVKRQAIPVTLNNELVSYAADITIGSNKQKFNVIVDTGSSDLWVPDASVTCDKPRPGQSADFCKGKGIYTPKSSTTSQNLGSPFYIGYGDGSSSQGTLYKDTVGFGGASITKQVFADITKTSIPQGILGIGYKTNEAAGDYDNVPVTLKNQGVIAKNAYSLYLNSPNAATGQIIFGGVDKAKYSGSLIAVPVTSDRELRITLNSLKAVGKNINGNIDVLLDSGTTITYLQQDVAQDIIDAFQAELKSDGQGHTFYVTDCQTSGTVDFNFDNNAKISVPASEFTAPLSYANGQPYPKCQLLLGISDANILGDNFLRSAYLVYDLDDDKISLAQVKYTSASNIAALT
Summary of the method: (§2)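 Overnight SD-medium (30°C) preculture diluted 1:100 into YCB-BSA (yeast carbon base plus 4 g/liter BSA as sole nitrogen source) adjusted to pH 4.0, with 50 μg/ml doxycycline to induce Tet-promoter SAP expression; incubated 30°C. Pepstatin A 7.3 μM or HIV protease inhibitors 100 μM (0.125% DMSO final); DMSO-only control. Growth followed as OD600 over time.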

[4] = target: Secreted aspartic protease 6 (Candida albicans) (UniProt P43095); experiment: Inhibition of SAP6-dependent growth in Candida albicans SAP2MS4B expressing SAP6ex4A at 100 uM incubated in YCB-BSA medium; summary of the method: as §1
Chain of Secreted aspartic protease 6 (Candida albicans) (P43095 whole entry): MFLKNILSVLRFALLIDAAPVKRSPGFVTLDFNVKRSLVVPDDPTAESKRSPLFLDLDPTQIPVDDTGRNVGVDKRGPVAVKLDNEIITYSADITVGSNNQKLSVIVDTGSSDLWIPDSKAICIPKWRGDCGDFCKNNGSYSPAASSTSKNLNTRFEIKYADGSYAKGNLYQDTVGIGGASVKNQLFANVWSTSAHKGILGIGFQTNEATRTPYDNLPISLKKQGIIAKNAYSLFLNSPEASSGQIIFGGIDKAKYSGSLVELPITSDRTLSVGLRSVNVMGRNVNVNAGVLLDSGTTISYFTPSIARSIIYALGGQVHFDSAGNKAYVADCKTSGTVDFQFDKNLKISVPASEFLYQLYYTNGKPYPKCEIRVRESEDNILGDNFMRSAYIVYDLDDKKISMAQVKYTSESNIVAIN

[5] = target: Secreted aspartic protease 8 (Candida albicans) (UniProt O42778); experiment: Inhibition of SAP8-dependent growth in Candida albicans SAP2MS4B expressing SAP8ex4A at 100 uM incubated in YCB-BSA medium; summary of the method: as §2
Chain of Secreted aspartic protease 8 (Candida albicans) (O42778 whole entry): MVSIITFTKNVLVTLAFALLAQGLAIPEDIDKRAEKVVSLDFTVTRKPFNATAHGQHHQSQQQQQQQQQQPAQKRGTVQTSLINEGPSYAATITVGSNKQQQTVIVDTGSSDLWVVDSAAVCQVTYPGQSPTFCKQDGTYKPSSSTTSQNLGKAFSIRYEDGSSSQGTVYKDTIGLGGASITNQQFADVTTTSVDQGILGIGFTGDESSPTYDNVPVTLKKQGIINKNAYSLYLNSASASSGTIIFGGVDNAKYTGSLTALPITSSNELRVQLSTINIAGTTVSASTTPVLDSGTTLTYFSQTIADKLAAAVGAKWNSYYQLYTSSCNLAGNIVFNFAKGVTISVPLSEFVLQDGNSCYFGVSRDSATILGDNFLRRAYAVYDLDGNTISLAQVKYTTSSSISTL

[6] = target: T2, Secreted aspartic protease 5 (Candida albicans (strain SC5314 / ATCC MYA-2876) (Yeast)) (UniProt P43094); experiment: Inhibition of SAP5-dependent growth in Candida albicans SAP2MS4B expressing SAP5ex4A at 100 uM incubated in YCB-BSA medium; summary of the method: as §1
T2 sequence (whole entry): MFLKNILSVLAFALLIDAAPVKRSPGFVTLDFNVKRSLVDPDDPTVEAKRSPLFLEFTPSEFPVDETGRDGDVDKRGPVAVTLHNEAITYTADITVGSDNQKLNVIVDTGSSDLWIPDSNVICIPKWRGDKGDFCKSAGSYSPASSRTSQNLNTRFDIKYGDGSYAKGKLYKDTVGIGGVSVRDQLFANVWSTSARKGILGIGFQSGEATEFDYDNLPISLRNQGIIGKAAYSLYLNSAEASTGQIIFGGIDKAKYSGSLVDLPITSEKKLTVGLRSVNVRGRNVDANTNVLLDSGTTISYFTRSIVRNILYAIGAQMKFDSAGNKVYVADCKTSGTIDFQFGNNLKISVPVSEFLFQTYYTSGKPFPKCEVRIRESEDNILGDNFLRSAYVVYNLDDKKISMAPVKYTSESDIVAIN

[7] = target: Secreted aspartic protease 2 (Candida albicans) (UniProt P0CS83); experiment: Inhibition of SAP2-dependent growth in Candida albicans SAP2MS4B expressing SAP2ex4A at 100 uM incubated in YCB-BSA medium; summary of the method: as §2
Chain of Secreted aspartic protease 2 (Candida albicans) (P0CS83 57-398 limits assumed): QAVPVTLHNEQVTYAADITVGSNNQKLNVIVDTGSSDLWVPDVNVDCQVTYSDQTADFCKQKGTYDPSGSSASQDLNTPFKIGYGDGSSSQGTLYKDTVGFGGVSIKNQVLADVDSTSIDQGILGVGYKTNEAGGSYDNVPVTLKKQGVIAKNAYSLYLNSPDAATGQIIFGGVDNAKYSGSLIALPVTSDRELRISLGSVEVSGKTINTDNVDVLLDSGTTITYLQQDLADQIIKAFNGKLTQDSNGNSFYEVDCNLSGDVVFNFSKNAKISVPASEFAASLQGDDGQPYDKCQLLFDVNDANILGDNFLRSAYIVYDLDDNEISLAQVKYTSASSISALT

[8] = target: Secreted aspartic protease 3 (Candida albicans) (UniProt P0CY28); experiment: Inhibition of SAP3-dependent growth in Candida albicans SAP2MS4B expressing SAP3ex4A at 100 uM incubated in YCB-BSA medium; summary of the method: as §2
Chain of Secreted aspartic protease 3 (Candida albicans) (P0CY28 whole entry): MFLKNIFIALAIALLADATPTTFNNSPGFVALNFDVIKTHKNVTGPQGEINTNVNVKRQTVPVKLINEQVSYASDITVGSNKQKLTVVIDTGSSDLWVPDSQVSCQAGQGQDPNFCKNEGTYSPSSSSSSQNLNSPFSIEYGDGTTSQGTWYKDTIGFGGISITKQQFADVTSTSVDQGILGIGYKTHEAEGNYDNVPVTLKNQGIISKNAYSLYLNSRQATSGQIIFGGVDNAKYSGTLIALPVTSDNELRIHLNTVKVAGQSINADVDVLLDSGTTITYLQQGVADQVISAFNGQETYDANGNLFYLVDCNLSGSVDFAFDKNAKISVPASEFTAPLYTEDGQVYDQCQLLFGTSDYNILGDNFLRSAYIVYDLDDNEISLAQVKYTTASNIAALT

[9] = target: T1, Secreted aspartic protease 9 (Candida albicans); experiment: Inhibition of SAP9-dependent growth in Candida albicans SAP2MS4B expressing SAP9deltaC493 at 7.3 uM incubated in YCB-BSA medium; summary of the method: as §1
[10] = target: T2, Secreted aspartic protease 5 (Candida albicans (strain SC5314 / ATCC MYA-2876) (Yeast)); experiment: Inhibition of SAP5-dependent growth in Candida albicans SAP2MS4B expressing SAP5ex4A at 7.3 uM incubated in YCB-BSA medium; summary of the method: as §1
[11] = target: Secreted aspartic protease 1 (Candida albicans) (UniProt P0CY26); experiment: Inhibition of SAP1-dependent growth in Candida albicans SAP2MS4B expressing SAP1ex4A at 7.3 uM incubated in YCB-BSA medium; summary of the method: as §2
[12] = target: Secreted aspartic protease 3 (Candida albicans) (UniProt P0CY28); experiment: Inhibition of SAP3-dependent growth in Candida albicans SAP2MS4B expressing SAP3ex4A at 7.3 uM incubated in YCB-BSA medium; summary of the method: as §2
[13] = target: Candidapepsin-4 (Candida albicans (strain WO-1) (Yeast)) (UniProt P43093); experiment: Inhibition of SAP4-dependent growth in Candida albicans SAP2MS4B expressing SAP4ex4A at 7.3 uM incubated in YCB-BSA medium; summary of the method: as §1
[14] = target: Secreted aspartic protease 8 (Candida albicans) (UniProt O42778); experiment: Inhibition of SAP8-dependent growth in Candida albicans SAP2MS4B expressing SAP8ex4A at 7.3 uM incubated in YCB-BSA medium; summary of the method: as §2
[15] = target: Secreted aspartic protease 6 (Candida albicans) (UniProt P43095); experiment: Inhibition of SAP6-dependent growth in Candida albicans SAP2MS4B expressing SAP6ex4A at 7.3 uM incubated in YCB-BSA medium; summary of the method: as §1

SMILES	Activity [1]	Activity [2]	Activity [3]	Activity [4]	Activity [5]	Activity [6]	Activity [7]	Activity [8]	Activity [9]	Activity [10]	Activity [11]	Activity [12]	Activity [13]	Activity [14]	Activity [15]
CC(C)c1nc(CN(C)C(=O)N[C@H](C(=O)N[C@@H](Cc2ccccc2)C[C@H](O)[C@H](Cc2ccccc2)NC(=O)OCc2cncs2)C(C)C)cs1	inactive	inactive	Active	inactive	inactive	inactive	Active	Active	–	–	–	–	–	–	–
CC(C)(C)NC(=O)[C@@H]1C[C@@H]2CCCC[C@@H]2CN1C[C@@H](O)[C@H](Cc1ccccc1)NC(=O)[C@H](CC(N)=O)NC(=O)c1ccc2ccccc2n1	inactive	inactive	Active	inactive	inactive	inactive	–	–	–	–	–	–	–	–	–
CC(C)CC(=O)N[C@H](C(=O)N[C@H](C(=O)N[C@@H](CC(C)C)[C@@H](O)CC(=O)N[C@@H](C)C(=O)N[C@@H](CC(C)C)[C@@H](O)CC(=O)O)C(C)C)C(C)C	–	–	–	–	–	–	–	–	Active	Active	Active	Active	Active	Active	Active
